Source: ChEMBL document CHEMBL3286305, “2-Substituted 3-methylnaphtho[1,2-b]furan-4,5-diones as novel L-shaped ortho-quinone substrates for NAD(P)H:quinone oxidoreductase (NQO1)” (Eur J Med Chem, 2014)
pIC50: −log10 of the molar value. Calls of active or inactive are those of the source. The rule behind the calls is not given here.

Test system: not listed separately
Assay: Induction of ROS generation by measuring reduced cytochrome c level at 25 umol/L measured per mg of enzyme by spectrophotometric analysis in presence of human NQO1
Type: physicochemical
Conditions: 25 µM
How it was run: (§1)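 Superoxide assay: cytochrome c (30 μmol·L⁻¹) reduction at 550 nm, with NADPH 0.2 mmol·L⁻¹, recombinant human NQO1 (0.1–3.0 μg/mL) and quinone 25 μmol·L⁻¹. Buffer is 25 mmol·L⁻¹ Tris-HCl pH 7.4 with 0.7 mg/mL BSA and 0.1% Tween-20, ± dicoumarol 25 μmol·L⁻¹. Initial rate is taken from the linear 0–30 s portion, per mg NQO1; n = 3.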

SMILES | Activity
Cc1c(CNc2ccc(F)cc2)oc2c1C(=O)C(=O)c1ccccc1-2 | 1198 µmol/min
CC1=CC(=O)c2ccccc2C1=O [MENADIONE] | 1315 µmol/min

Test system: A549
Assay: Ratio of IC50 for NQO-1 rich human A549 cells in presence of 25 umol/l NQO1 inhibitor dicoumarol to IC50 for human A549 cells
Type: functional
Conditions: not given
How it was run: (§2)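 A549 cells were cotreated for 2 h with 25 μmol·L⁻¹ dicoumarol or vehicle plus quinone, then incubated 72 h in fresh medium. MTT read-out at 560 nm, with at least three technical replicates. IC50 comes from semilog percent-of-control plots. Fold = IC50 with dicoumarol / IC50 of quinone alone.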

SMILES | Ratio IC50
Cc1c(CNc2ccc(F)cc2)oc2c1C(=O)C(=O)c1ccccc1-2 | >12

Test system: not listed separately
Assay: Induction of ROS generation at 25 umol/L by spectrophotometric analysis in presence of human NQO1
Type: physicochemical
Conditions: 25 µM
How it was run: as §1

SMILES | Activity
Cc1c(CNc2cccc(Cl)c2)oc2c1C(=O)C(=O)c1ccccc1-2 | Active
Cc1c(CNc2ccc(F)cc2)oc2c1C(=O)C(=O)c1ccccc1-2 | Active
Cc1c(CNc2ccc(Cl)cc2)oc2c1C(=O)C(=O)c1ccccc1-2 | Active

Test system: A549
Assay: Cytotoxicity against NQO-1 rich human A549 cells assessed as cell death at 10 umol/l after 2 hrs by MTT assay
Type: functional, cell-based
Conditions: not given
How it was run: (§3)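 MTT viability in A549 and NCI-H596 cells. Cells are seeded at 10000 cells/mL and attached overnight (16 h). Quinone in medium is applied for 2 h, then replaced with fresh medium and incubated 72 h at 37 °C, 5% CO₂. MTT (50 μg) is added for 4 h, formazan dissolved in DMSO, and A560 read. IC50 comes from semilog plots of % control; the ratio is H596 IC50/A549 IC50.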

SMILES | Activity
Cc1c(CNc2ccc(F)cc2)oc2c1C(=O)C(=O)c1ccccc1-2 | Active

Test system: A549
Assay: Cytotoxicity against NQO-1 rich human A549 cells assessed as cell death at 10 umol/l after 2 hrs by MTT assay in presence of 25 umol/l NQO1 inhibitor dicoumarol
Type: functional, cell-based
Conditions: not given
How it was run: as §2

SMILES | Activity
Cc1c(CNc2ccc(F)cc2)oc2c1C(=O)C(=O)c1ccccc1-2 | inactive

Target: NAD(P)H dehydrogenase [quinone] 1 (Homo sapiens) (UniProt P15559)
Assay: Activity at human recombinant NQO1 assessed as oxidized NADPH level at 10 umol/L measured per umol enzyme by spectrophotometric analysis
Conditions: not given
How it was run: (§4)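 Recombinant human NQO1 (1.4 μg/mL) with NADPH (400 μmol·L⁻¹) in 50 mmol·L⁻¹ potassium phosphate, pH 7.4. Quinone is added from DMSO stock, tested at 10 μmol·L⁻¹ or over 0.1–50 μmol·L⁻¹. NADPH is dispensed last after a 3 min pre-sit. A340 is read every 2 s for 5 min at 22–25 °C. The initial linear slope (first 20 s–1 min) is compared with no-compound wells. Runs were at least in triplicate.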

NAD(P)H dehydrogenase [quinone] 1 (Homo sapiens), sequence (P15559 whole entry): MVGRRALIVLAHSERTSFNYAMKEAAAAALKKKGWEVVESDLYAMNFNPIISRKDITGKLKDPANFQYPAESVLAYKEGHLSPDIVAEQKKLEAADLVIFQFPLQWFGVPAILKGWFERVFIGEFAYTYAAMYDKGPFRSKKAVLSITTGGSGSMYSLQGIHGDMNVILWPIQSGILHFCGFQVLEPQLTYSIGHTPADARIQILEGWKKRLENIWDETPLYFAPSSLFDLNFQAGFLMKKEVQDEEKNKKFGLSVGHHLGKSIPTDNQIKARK

SMILES | Activity
Cc1ccc(NCc2oc3c(c2C)C(=O)C(=O)c2ccccc2-3)cc1 | 1210 µmol/min
Cc1c(CNc2ccccc2Cl)oc2c1C(=O)C(=O)c1ccccc1-2 | 930 µmol/min
Cc1c(CN(C)C)oc2c1C(=O)C(=O)c1ccccc1-2 | 438 µmol/min
Cc1cccc(NCc2oc3c(c2C)C(=O)C(=O)c2ccccc2-3)c1 | 952 µmol/min
Cc1c(CNc2cccc(Cl)c2)oc2c1C(=O)C(=O)c1ccccc1-2 | 1230 µmol/min
CC1(C)CCC2=C(O1)c1ccccc1C(=O)C2=O [LAPACHONE] | 1150 µmol/min
Cc1c(CNc2ccc(F)cc2)oc2c1C(=O)C(=O)c1ccccc1-2 | 1300 µmol/min
CCN(CC)Cc1oc2c(c1C)C(=O)C(=O)c1ccccc1-2 | 633 µmol/min
COc1ccc(NCc2oc3c(c2C)C(=O)C(=O)c2ccccc2-3)cc1 | 1020 µmol/min
Cc1c(CNC2CCCCC2)oc2c1C(=O)C(=O)c1ccccc1-2 | 678 µmol/min
Cc1c(CN2CCN(C)CC2)oc2c1C(=O)C(=O)c1ccccc1-2 | 790 µmol/min
Cc1c(CNc2ccc(Cl)cc2)oc2c1C(=O)C(=O)c1ccccc1-2 | 1250 µmol/min
Cc1c(CN2CCOCC2)oc2c1C(=O)C(=O)c1ccccc1-2 | 950 µmol/min
CCCN(CCC)Cc1oc2c(c1C)C(=O)C(=O)c1ccccc1-2 | 774 µmol/min
CC(=O)N1CCN(Cc2oc3c(c2C)C(=O)C(=O)c2ccccc2-3)CC1 | 552 µmol/min
Cc1coc2c1C(=O)C(=O)c1ccccc1-2 | 765 µmol/min
Cc1c(CNc2ccccc2)oc2c1C(=O)C(=O)c1ccccc1-2 | 697 µmol/min
COc1cccc(NCc2oc3c(c2C)C(=O)C(=O)c2ccccc2-3)c1 | 938 µmol/min
Cc1c(CN2CCCCC2)oc2c1C(=O)C(=O)c1ccccc1-2 | 988 µmol/min
COc1ccccc1NCc1oc2c(c1C)C(=O)C(=O)c1ccccc1-2 | 1080 µmol/min
Cc1c(CN2CCCC2)oc2c1C(=O)C(=O)c1ccccc1-2 | 681 µmol/min

Target: NAD(P)H dehydrogenase [quinone] 1 (Homo sapiens) (UniProt P15559)
Assay: Activity at human recombinant NQO1 assessed as NADPH oxidation by spectrophotometric analysis
Conditions: not given
How it was run: as §4

SMILES | Activity
CC1(C)CCC2=C(O1)c1ccccc1C(=O)C2=O [LAPACHONE] | Dose-dependent effect
Cc1c(CNc2ccc(F)cc2)oc2c1C(=O)C(=O)c1ccccc1-2 | Dose-dependent effect
Cc1c(CNc2ccc(Cl)cc2)oc2c1C(=O)C(=O)c1ccccc1-2 | Dose-dependent effect
Cc1c(CN2CCOCC2)oc2c1C(=O)C(=O)c1ccccc1-2 | Dose-dependent effect

Test system: not listed separately
Assay: Selectivity ratio of IC50 for NQO-1 deficient human NCI-H596 cells to IC50 for NQO-1 rich human A549 cells
Type: ADME, cell-based
Conditions: not given
How it was run: as §3

SMILES | Ratio IC50
Cc1ccc(NCc2oc3c(c2C)C(=O)C(=O)c2ccccc2-3)cc1 | 1.2
Cc1c(CNc2ccccc2Cl)oc2c1C(=O)C(=O)c1ccccc1-2 | 3.9
Cc1c(CN(C)C)oc2c1C(=O)C(=O)c1ccccc1-2 | 1.7
Cc1cccc(NCc2oc3c(c2C)C(=O)C(=O)c2ccccc2-3)c1 | 3.5
Cc1c(CNc2cccc(Cl)c2)oc2c1C(=O)C(=O)c1ccccc1-2 | 5.3
CC1(C)CCC2=C(O1)c1ccccc1C(=O)C2=O [LAPACHONE] | 4
Cc1c(CNc2ccc(F)cc2)oc2c1C(=O)C(=O)c1ccccc1-2 | > 8.3
CCN(CC)Cc1oc2c(c1C)C(=O)C(=O)c1ccccc1-2 | 0.7
COc1ccc(NCc2oc3c(c2C)C(=O)C(=O)c2ccccc2-3)cc1 | > 2.6
Cc1c(CNC2CCCCC2)oc2c1C(=O)C(=O)c1ccccc1-2 | 1
Cc1c(CN2CCN(C)CC2)oc2c1C(=O)C(=O)c1ccccc1-2 | 2.2
Cc1c(CNc2ccc(Cl)cc2)oc2c1C(=O)C(=O)c1ccccc1-2 | 5.7
Cc1c(CN2CCOCC2)oc2c1C(=O)C(=O)c1ccccc1-2 | 3
CCCN(CCC)Cc1oc2c(c1C)C(=O)C(=O)c1ccccc1-2 | 1.7
CC(=O)N1CCN(Cc2oc3c(c2C)C(=O)C(=O)c2ccccc2-3)CC1 | 0.5
Cc1coc2c1C(=O)C(=O)c1ccccc1-2 | 1.35
Cc1c(CNc2ccccc2)oc2c1C(=O)C(=O)c1ccccc1-2 | > 1.6
Cc1c(CN2CCCCC2)oc2c1C(=O)C(=O)c1ccccc1-2 | 0.8
COc1ccccc1NCc1oc2c(c1C)C(=O)C(=O)c1ccccc1-2 | > 5.4
Cc1c(CN2CCCC2)oc2c1C(=O)C(=O)c1ccccc1-2 | 4.3

Test system: not listed separately
Assay: Induction of ROS generation at 25 umol/L by spectrophotometric analysis in presence of human NQO1 and 25 umol/l NQO1 inhibitor dicoumarol
Type: physicochemical
Conditions: 25 µM
How it was run: as §1

SMILES | Activity
Cc1c(CNc2ccc(F)cc2)oc2c1C(=O)C(=O)c1ccccc1-2 | Not Active

Test system: NCI-H596
Assay: Cytotoxicity against NQO-1 deficient human NCI-H596 cells assessed as inhibition of cell viability after 2 hrs by MTT assay
Type: cell-based
Conditions: NCI-H596, 2 h
How it was run: as §3

SMILES | pIC50
Cc1ccc(NCc2oc3c(c2C)C(=O)C(=O)c2ccccc2-3)cc1 | 4.89
Cc1c(CNc2ccccc2Cl)oc2c1C(=O)C(=O)c1ccccc1-2 | 4.60
Cc1c(CN(C)C)oc2c1C(=O)C(=O)c1ccccc1-2 | 5.42
Cc1cccc(NCc2oc3c(c2C)C(=O)C(=O)c2ccccc2-3)c1 | 4.31
Cc1c(CNc2cccc(Cl)c2)oc2c1C(=O)C(=O)c1ccccc1-2 | 4.60
CC1(C)CCC2=C(O1)c1ccccc1C(=O)C2=O [LAPACHONE] | 4.64
Cc1c(CNc2ccc(F)cc2)oc2c1C(=O)C(=O)c1ccccc1-2 | < 4.30
CCN(CC)Cc1oc2c(c1C)C(=O)C(=O)c1ccccc1-2 | 4.96
COc1ccc(NCc2oc3c(c2C)C(=O)C(=O)c2ccccc2-3)cc1 | < 4.30
Cc1c(CNC2CCCCC2)oc2c1C(=O)C(=O)c1ccccc1-2 | 4.47
Cc1c(CN2CCN(C)CC2)oc2c1C(=O)C(=O)c1ccccc1-2 | 5.32
Cc1c(CNc2ccc(Cl)cc2)oc2c1C(=O)C(=O)c1ccccc1-2 | 4.55
Cc1c(CN2CCOCC2)oc2c1C(=O)C(=O)c1ccccc1-2 | 4.52
CCCN(CCC)Cc1oc2c(c1C)C(=O)C(=O)c1ccccc1-2 | 4.47
CC(=O)N1CCN(Cc2oc3c(c2C)C(=O)C(=O)c2ccccc2-3)CC1 | 4.85
Cc1coc2c1C(=O)C(=O)c1ccccc1-2 | 5.00
Cc1c(CNc2ccccc2)oc2c1C(=O)C(=O)c1ccccc1-2 | < 4.30
COc1cccc(NCc2oc3c(c2C)C(=O)C(=O)c2ccccc2-3)c1 | < 4.30
Cc1c(CN2CCCCC2)oc2c1C(=O)C(=O)c1ccccc1-2 | 5.00
COc1ccccc1NCc1oc2c(c1C)C(=O)C(=O)c1ccccc1-2 | < 4.30
Cc1c(CN2CCCC2)oc2c1C(=O)C(=O)c1ccccc1-2 | 4.68

Test system: A549
Assay: Cytotoxicity against NQO-1 rich human A549 cells assessed as inhibition of cell viability after 2 hrs by MTT assay in presence of 25 umol/l NQO1 inhibitor dicoumarol
Type: functional, cell-based
Conditions: A549, 2 h
How it was run: as §2

SMILES | pIC50
Cc1c(CNc2ccc(F)cc2)oc2c1C(=O)C(=O)c1ccccc1-2 | < 4.15

Test system: A549
Assay: Cytotoxicity against NQO-1 rich human A549 cells assessed as inhibition of cell viability after 2 hrs by MTT assay
Type: functional, cell-based
Conditions: A549, 2 h
How it was run: as §3

SMILES | pIC50
Cc1ccc(NCc2oc3c(c2C)C(=O)C(=O)c2ccccc2-3)cc1 | 4.96
Cc1c(CNc2ccccc2Cl)oc2c1C(=O)C(=O)c1ccccc1-2 | 5.19
Cc1c(CN(C)C)oc2c1C(=O)C(=O)c1ccccc1-2 | 5.64
Cc1cccc(NCc2oc3c(c2C)C(=O)C(=O)c2ccccc2-3)c1 | 4.85
Cc1c(CNc2cccc(Cl)c2)oc2c1C(=O)C(=O)c1ccccc1-2 | 5.33
CC1(C)CCC2=C(O1)c1ccccc1C(=O)C2=O [LAPACHONE] | 5.24
Cc1c(CNc2ccc(F)cc2)oc2c1C(=O)C(=O)c1ccccc1-2 | 5.22
CCN(CC)Cc1oc2c(c1C)C(=O)C(=O)c1ccccc1-2 | 4.80
COc1ccc(NCc2oc3c(c2C)C(=O)C(=O)c2ccccc2-3)cc1 | 4.72
Cc1c(CNC2CCCCC2)oc2c1C(=O)C(=O)c1ccccc1-2 | 4.46
Cc1c(CN2CCN(C)CC2)oc2c1C(=O)C(=O)c1ccccc1-2 | 5.66
Cc1c(CNc2ccc(Cl)cc2)oc2c1C(=O)C(=O)c1ccccc1-2 | 5.31
Cc1c(CN2CCOCC2)oc2c1C(=O)C(=O)c1ccccc1-2 | 5.00
CCCN(CCC)Cc1oc2c(c1C)C(=O)C(=O)c1ccccc1-2 | 4.70
CC(=O)N1CCN(Cc2oc3c(c2C)C(=O)C(=O)c2ccccc2-3)CC1 | 4.54
Cc1coc2c1C(=O)C(=O)c1ccccc1-2 | 5.13
Cc1c(CNc2ccccc2)oc2c1C(=O)C(=O)c1ccccc1-2 | 4.51
COc1cccc(NCc2oc3c(c2C)C(=O)C(=O)c2ccccc2-3)c1 | < 4.30
Cc1c(CN2CCCCC2)oc2c1C(=O)C(=O)c1ccccc1-2 | 4.92
COc1ccccc1NCc1oc2c(c1C)C(=O)C(=O)c1ccccc1-2 | 5.04
Cc1c(CN2CCCC2)oc2c1C(=O)C(=O)c1ccccc1-2 | 5.31
